Series [1] has as its system LO2 human normal liver cells. Kind of series: MTT assay, cytotoxicity against normal cell line LO2. The class given is cell-based. The method, boiled down:
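Cells seeded at about 4000–5000/well and allowed 24 h to adhere. MTT for 4 h, formazan dissolved in DMSO, absorbance read, and inhibition rate per concentration reported.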
In general terms: Tetrazolium dyes change colour on reduction, which living cells bring about.

Another series can be described thus: in vivo. The class given is in vivo, rats.

By inhibition is commonly meant the share of the control response that was lost under treatment. Broadly, the AUC(0-inf) is total exposure, with the tail of the curve extrapolated. A lower AUC(0-inf) goes with less exposure. As usually defined, the AUC(0-t) is the area under the concentration-time curve up to a stated or last time point. A low value points to less exposure. The half-life is the time in which the quantity being followed falls by half.

As to `O=C(/C=C/CCc1ccc(O)cc1)/C=C/c1ccc(O)cc1` [DHDK, (1E,4E)-1,7-Bis(4-hydroxyphenyl)hepta-1,4-dien-3-one], the inhibition at 0.14 µM in series [1] (Homo sapiens, read-out: Inhibition rate, LO2, DHDK 0.14 μmol·L^−1) is 1.36%. Also, the inhibition at 0.42 µM in series [1] (Homo sapiens, read-out: Inhibition rate, LO2, DHDK 0.42 μmol·L^−1) was determined as 1.51%. Besides, in series [1] (Homo sapiens, read-out: Inhibition rate, LO2, DHDK 1.26 μmol·L^−1), the inhibition at 1.26 µM is 1.87%. The inhibition at 3.8 µM in series [1] (Homo sapiens, read-out: Inhibition rate, LO2, DHDK 3.8 μmol·L^−1) stood at 2.08%. In addition, the inhibition at 11.3 µM in series [1] (Homo sapiens, read-out: Inhibition rate, LO2, DHDK 11.3 μmol·L^−1) was determined as 2.57%. The “OD value (mean ± SD)” value in series [1] (LO2, DHDK 0.14 μmol·L^−1) was determined as 0.69 ± 0.013; in series [1] (LO2, DHDK 0.42 μmol·L^−1) it was 0.68 ± 0.039; in series [1] (LO2, DHDK 1.26 μmol·L^−1) it was 0.68 ± 0.022; in series [1] (LO2, DHDK 3.8 μmol·L^−1) it was 0.68 ± 0.031; in series [1] (LO2, DHDK 11.3 μmol·L^−1) it was 0.68 ± 0.0066; in series [1] (LO2, DHDK 34.0 μmol·L^−1), 0.67 ± 0.025. In series [1] (LO2, DHDK 34.0 μmol·L^−1), the Inhibition rate is listed as 4.17%. Further, the “AUC(0–t) of DHDK high-dose group as share of cisplatin group” value in the series “in vivo” (after dose conversion, DHDK 40 mg kg^−1 vs cisplatin 5 mg kg^−1) was 7.3%. The molecule also registered an AUC(0-inf) in the series “in vivo” (rat, in vivo, iv, 14 mg/kg) of 534 ng·h/mL. In addition, the AUC(0-t) in “in vivo” (rat, in vivo, iv, 14 mg/kg) was determined as 459 ng·h/mL. The same molecule had a half-life in the series “in vivo” (rat, in vivo, iv, 14 mg/kg) of 1.79 h. For the same molecule, the “V 1” value in “in vivo” (rat, tail vein injection 14 mg kg^−1 DHDK solution) came to 0.037 L/kg. Also, the “t 1/2α” value in “in vivo” (rat, tail vein injection 14 mg kg^−1 DHDK solution, two-compartmental analysis) was 3.84 min.

The values are drawn from publication PMC9055608 (RSC Advances, 2020).
